Experimental findings from PubChem BioAssay are described below.

Test [1] is described as follows: inhibitors of TNFa-induced NFkB p65 translocation, primary screen, imaging, HUVEC, MLSMR starter and 10KST1 sets (AID 438;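 active = inhibition above 20% together with a positive visual image hit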;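 also: compound added about 3h40 before a 20 min TNFalpha stimulation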;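 as to inhibition: signal is the nuclear over cytoplasmic p65 intensity ratio per well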). As to conditions: HUVEC TNFa-induced p65 nuclear translocation; cell count: measured here: nuclei count (cytotoxicity indicator), at 2.08 µM; inhibition: at 2 µM, stronger effect = higher value, 0% TNFa-plus-vehicle, 100% no-TNFa wells.
Test [2] can be described thus: reduction of polyQ htt aggregates in cells – imaging, exon1htt(103Q)mCFP cells, high-content imaging, primary screen (AID 483;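 active = visual image review flags a hit and inhibition of aggregation exceeds 20%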;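 also: compound exposure lasted 3 days before fixation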;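 as to nuclei count: percent of the per-plate median nuclei count of sample wells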). The note with it: exon1htt(103Q)mCFP cell line, aggregate imaging, at 2 µM; inhibition of aggregation: stronger effect = higher value; nuclei count: measured here: cell count, toxicity.
Test [3] in a line: endothelial E-selectin expression blockers – imaging, HUVEC, immunofluorescence, MLSMR starter and 10KST1 sets, primary screen (AID 487;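 active = visually confirmed hit in the image check and inhibition above 20%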;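 as to inhibition: signal is fraction of cell area covered by stained E-selectin grains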;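 as to nuclei count: 100% = median nuclei count of all wells on the same plate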). The note with it: HUVEC TNFalpha-induced E-selectin immunofluorescence imaging, at 2 µM; inhibition: stronger effect = higher value; nuclei count: measured here: cell number, toxicity.
Test [4] concerns the target Voltage-gated potassium channel subunit beta-2 (Rattus norvegicus) (UniProt P62483). Put plainly: inhibitors of rat Kvbeta2 reductase activity – biochemical, NADPH fluorescence, primary screen (AID 622;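 active = fluorescence slope higher than the sample average by over 3 SD, cut at about -0.22 in these data, passing the limit was not always enough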;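 also: slope of raw intensity against log time taken from 70 to 1610 s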). The note with it: recombinant KvBeta, 4-cyanobenzaldehyde reduction, at 10 µM, stronger effect = higher value.
Test [5] has the same target. Put plainly: enhancers of rat Kvbeta2 NADPH turnover – biochemical, NADPH fluorescence, primary screen (AID 623;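 active = NADPH fluorescence slope more negative than the mean of all samples by about 3 SD, 99.7% confidence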;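 also: fluorescence intensity change per second fitted from 20 to 320 s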). The note with it: Recombinant KvBeta, NADPH fluorescence decrease slope, 10 min; at 10 µM; stronger effect = lower value.
Test [6] concerns the target Muscarinic acetylcholine receptor M4 (Homo sapiens) (UniProt P08173). Put plainly: M4-linked GIRK flux change, two-sided – cell-based, HEK293 M4/GIRK, thallium flux, BTC-AM, M4 allosteric agonist project, primary screen (AID 625;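 active = fluorescence slope after compound addition differing from the mean of all tested samples at 99.7% confidence, mostly higher but some lower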;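 also: thallium influx through GIRK channels coupled to M4 in HEK293 cells with BTC-AM dye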). As to conditions: at 10 µM, actives lie on both sides. In short, it runs like this: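 Assay system: HEK293 cells with M4 receptor and GIRK channels / Controls: carbachol and DMSO controls / Schedule: 1 h dye loading, 2 min kinetic read / Technique: kinetic fluorescence with BTC-AM dye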

Test [7] is described as follows: blockers of RIG-like receptor reporter activation – cell-based, Sendai virus stimulus, luciferase, 10K MLSCN set, TLR/RLR signaling modifier project, primary screen (AID 602276;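 active = inhibition at or above 50% at 10 µM; inactive = inhibition below 50%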;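 also: firefly luciferase from ISG56 promoter only with Renilla not read in this screen; 0% = Sendai virus plus DMSO and 100% = medium plus DMSO without virus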). The note with it: HEK293 RL24 IRF3 luciferase reporter, at 10 µM, stronger effect = higher value. On the technique in general: In a reporter assay the amount or activity of a reporter protein is the signal.

Test [8] can be described thus: TLR3 IRF3 reporter activation blockers – cell-based, poly I:C stimulus, luciferase, 10K MLSCN set, primary screen (AID 602277). The note with it: HEK293-TLR3 RL24 IRF3 luciferase reporter, at 10 µM, stronger effect = higher value.

Calls of active or inactive are those of the source.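 The calls were made as follows, unless noted: active = inhibition of the reporter signal at or above 50%; inactive = inhibition below 50%.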

Voltage-gated potassium channel subunit beta-2 (Rattus norvegicus), sequence (P62483 whole entry, looked up): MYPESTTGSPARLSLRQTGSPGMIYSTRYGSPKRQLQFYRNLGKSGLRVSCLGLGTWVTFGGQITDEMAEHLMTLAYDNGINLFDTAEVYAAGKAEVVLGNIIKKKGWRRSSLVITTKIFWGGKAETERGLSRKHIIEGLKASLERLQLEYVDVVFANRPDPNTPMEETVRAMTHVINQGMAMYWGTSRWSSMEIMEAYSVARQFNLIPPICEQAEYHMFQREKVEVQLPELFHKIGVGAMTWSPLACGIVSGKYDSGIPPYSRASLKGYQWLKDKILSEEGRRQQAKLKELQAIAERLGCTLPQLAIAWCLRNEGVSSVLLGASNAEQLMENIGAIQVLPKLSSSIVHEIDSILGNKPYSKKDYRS
Muscarinic acetylcholine receptor M4 (Homo sapiens), sequence (P08173 whole entry, looked up): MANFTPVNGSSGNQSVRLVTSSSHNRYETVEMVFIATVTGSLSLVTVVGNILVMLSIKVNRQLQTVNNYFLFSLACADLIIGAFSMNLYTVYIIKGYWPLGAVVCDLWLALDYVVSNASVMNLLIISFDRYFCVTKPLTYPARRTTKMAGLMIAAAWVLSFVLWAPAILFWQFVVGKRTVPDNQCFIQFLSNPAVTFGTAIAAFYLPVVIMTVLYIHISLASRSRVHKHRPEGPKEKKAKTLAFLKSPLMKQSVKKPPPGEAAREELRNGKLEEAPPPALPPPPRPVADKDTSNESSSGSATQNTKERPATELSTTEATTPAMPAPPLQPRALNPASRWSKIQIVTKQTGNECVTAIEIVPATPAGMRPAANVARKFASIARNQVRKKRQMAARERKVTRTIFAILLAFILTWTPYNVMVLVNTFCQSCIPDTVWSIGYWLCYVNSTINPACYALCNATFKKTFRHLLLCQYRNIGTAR

One may read the inhibition as the change of the read-out against control, counted positive when it falls. As to `CC(=O)N1CCC2(CC1)CC(=O)c1cc(OCC(=O)NCc3ccco3)ccc1O2`, the cell count in test [1] stood at 376. For the same compound, the inhibition in test [1] is 6.6% (inactive); in test [3] it was -143% (inactive); in test [7], -7.82% (inactive); in test [8] it was 2.06% (inactive). For the same compound, the inhibition of aggregation in test [2] was -16.2% (inactive). Further, the nuclei count in test [2] came out at 113%; in test [3] it was 97.8%. For the same compound, the figures for the fluorescence slope in test [4] and in test [6] were -0.253 (inactive) and 0.00743 (inactive), respectively. Further, the NADPH fluorescence slope in test [5] was 1.5e-05 (inactive).
Consider `CC(C)(C)C1CCc2c(sc3c2C(=O)NC(c2ccco2)N3)C1` (centres undefined), for which, in test [1], the cell count was 639. Besides, the inhibition is -34.8% (inactive) in test [1], 15.7% (inactive) in test [3], -39.4% (inactive) in test [7] and -133% (inactive) in test [8]. In addition, in test [2], the inhibition of aggregation was 14.3% (inactive). Besides, the nuclei count came out at 125% in test [2] and 97% in test [3]. The fluorescence slope was -0.506 (inactive) in test [4] and 0.00491 (inactive) in test [6]. In addition, the NADPH fluorescence slope in test [5] was 2.4e-05 (inactive).
As to `Cc1nc(-c2ccc(NC(=O)c3cccs3)cc2)cs1`, the cell count in test [1] was 369. The inhibition in test [1] was -3.7% (inactive); in test [3], -0.4% (inactive); in test [7], -23.5% (inactive); in test [8], -96.4% (inactive). Further, the inhibition of aggregation in test [2] is 20.1% (inactive). Further, the nuclei count in test [2] worked out at 105%; in test [3], 109%. Besides, the fluorescence slope is -0.427 (inactive) in test [4] and 0.005 (inactive) in test [6]. For the same compound, the NADPH fluorescence slope in test [5] is -4.1e-05 (inactive).
Regarding `Cc1c(NC(=O)C(C)OC(=O)COc2cccc3c2OC(C)(C)C3)c(=O)n(-c2ccccc2)n1C` (centres undefined), the cell count in test [1] worked out at 652. In addition, the inhibition is -11.6% (inactive) in test [1], -45.4% (inactive) in test [3], 4.56% (inactive) in test [7] and 14.8% (inactive) in test [8]. The inhibition of aggregation in test [2] was -3.5% (inactive). The figures for the nuclei count in test [2] and in test [3] were 129% and 122%, respectively. Moreover, the fluorescence slope in test [4] is -0.59 (inactive); in test [6], 0.00305 (inactive). In test [5], the NADPH fluorescence slope was -7.7e-05 (inactive).
`FC(F)Sc1nnc(-c2cccs2)n1-c1ccccc1`: the cell count in test [1] was determined as 824. Also, the inhibition is -5% (inactive) in test [1], -146% (inactive) in test [3], 17.7% (inactive) in test [7] and 31% (inactive) in test [8]. For the same compound, the inhibition of aggregation in test [2] was -10.1% (inactive). In addition, the nuclei count in test [2] was determined as 95.3%; in test [3] it was 122%. The fluorescence slope in test [4] is -0.532 (inactive); in test [6] it was 0.00612 (inactive). The NADPH fluorescence slope in test [5] was -3.2e-05 (inactive).
For the compound `O=C(Cn1c(=O)[nH]c2ccsc2c1=O)N1CCN(c2ccc(F)cc2)CC1`, the cell count in test [1] was 654. Moreover, the inhibition in test [1] is -29.9% (inactive); in test [3] it was -34.1% (inactive); in test [7], 15.1% (inactive); in test [8] it was 21.3% (inactive). The inhibition of aggregation in test [2] was -0.5% (inactive). In addition, the nuclei count in test [2] came to 106%; in test [3], 121%. Besides, the fluorescence slope was -0.451 (inactive) in test [4] and 0.00533 (inactive) in test [6]. Further, the NADPH fluorescence slope in test [5] is -3e-05 (inactive).
`Cc1cc(C(=O)O)ccc1-n1c(C)ccc1C`: the cell count in test [1] worked out at 332. Moreover, the inhibition is -3.7% (inactive) in test [1], -88.3% (inactive) in test [3], 14.8% (inactive) in test [7] and 20% (inactive) in test [8]. Moreover, in test [2], the inhibition of aggregation was 0.1% (inactive). For the same compound, the nuclei count in test [2] was found to be 106%; in test [3], 118%. For the same compound, the results for the fluorescence slope in test [4] and in test [6] were -0.554 (inactive) and 0.00607 (inactive), respectively. The NADPH fluorescence slope in test [5] is -3.5e-05 (inactive).
As to `COc1ccc(OC)c(Nc2cc(-c3ccccc3)nc(N)n2)c1`, in test [1], the cell count was 423. In addition, the inhibition in test [1] is 9.2% (inactive); in test [3], -25.1% (inactive); in test [7], 46.6% (inactive); in test [8], 86.6% (active). The inhibition of aggregation in test [2] is -34.6% (inactive). Besides, the nuclei count in test [2] was determined as 0.5%; in test [3], 115%. In addition, the fluorescence slope in test [4] is -0.548 (inactive); in test [6], 0.00508 (inactive). Further, in test [5], the NADPH fluorescence slope is 4.9e-06 (inactive).
In the case of `COc1cc(S(=O)(=O)NC2CCCCC2)ccc1Cl`, in test [1], the cell count was 405. Besides, the inhibition in test [1] was 7.6% (inactive); in test [3], 3.8% (inactive); in test [7] it was 16.6% (inactive); in test [8], 31.9% (inactive). The inhibition of aggregation in test [2] is 4.9% (inactive). In addition, the results for the nuclei count in test [2] and in test [3] were 89% and 94.9%, respectively. The fluorescence slope in test [4] is -0.417 (inactive); in test [6], 0.00482 (inactive). The NADPH fluorescence slope in test [5] was 4.1e-05 (inactive).
Consider `Cc1occc1-c1nnc(SCC(=O)NCC2CCCO2)n1C` (centres undefined), for which the cell count in test [1] stood at 687. Also, the inhibition is -0.3% (inactive) in test [1], 40.7% (inactive) in test [3], 16.7% (inactive) in test [7] and 10.3% (inactive) in test [8]. For the same compound, the inhibition of aggregation in test [2] was -23% (inactive). Besides, the nuclei count in test [2] turned out to be 120%; in test [3] it was 95%. Also, the values for the fluorescence slope in test [4] and in test [6] were -0.521 (inactive) and 0.0055 (inactive), respectively. The NADPH fluorescence slope in test [5] is 0.00013 (inactive).
With `COc1ccc(-n2nc(C(=O)Nc3ccc4c(c3)OCO4)c3c4ccccc4n(C)c3c2=O)cc1`, the cell count in test [1] stood at 218. The inhibition in test [1] was 4.3% (inactive); in test [3], -66% (inactive); in test [7] it was 10.3% (inactive); in test [8] it was 24.3% (inactive). For the same compound, in test [2], the inhibition of aggregation is -21.9% (inactive). In addition, the nuclei count in test [2] was found to be 47.3%; in test [3], 97.1%. For the same compound, the fluorescence slope in test [4] is -0.566 (inactive); in test [6], 0.0112 (active). Further, the NADPH fluorescence slope in test [5] was 4e-06 (inactive).
Consider `CCOC(=O)c1c(C)oc2ccc(OCC(N)=O)cc12`, for which the cell count in test [1] stood at 794. In addition, the inhibition in test [1] is -12.1% (inactive); in test [3], 20.4% (inactive); in test [7], 5.65% (inactive); in test [8], 6.54% (inactive). Moreover, in test [2], the inhibition of aggregation was -6.7% (inactive). The nuclei count in test [2] is 36.5%; in test [3], 93.5%. Besides, the results for the fluorescence slope in test [4] and in test [6] were -0.483 (inactive) and 0.00617 (inactive), respectively. For the same compound, in test [5], the NADPH fluorescence slope is -1.6e-05 (inactive).
As for `CCN(c1cccc(C)c1)S(=O)(=O)c1ccc2[nH]c(=O)c(=O)[nH]c2c1`, the cell count in test [1] amounted to 415. Besides, the inhibition is 6.2% (inactive) in test [1], -8.3% (inactive) in test [3], 12.5% (inactive) in test [7] and 21.6% (inactive) in test [8]. The inhibition of aggregation in test [2] was 7.1% (inactive). The nuclei count came to 93.5% in test [2] and 98% in test [3]. Besides, the figures for the fluorescence slope in test [4] and in test [6] were -0.514 (inactive) and 0.00491 (inactive), respectively. In test [5], the NADPH fluorescence slope was -0.000128 (inactive).
For the compound `Cc1noc(NS(=O)(=O)c2ccc(NC(=O)CCC3CCCC3)cc2)c1C`, the cell count in test [1] turned out to be 472. Moreover, the inhibition in test [1] was 2.1% (inactive); in test [3], -147% (inactive); in test [7], 19.6% (inactive); in test [8] it was 11.2% (inactive). For the same compound, the inhibition of aggregation in test [2] was -12.2% (inactive). Also, the figures for the nuclei count in test [2] and in test [3] were 83.5% and 115%, respectively. For the same compound, the fluorescence slope in test [4] is -0.557 (inactive); in test [6], 0.00725 (inactive). In test [5], the NADPH fluorescence slope is -1.2e-05 (inactive).
